Numbering of substitutions follows the chain as printed.
What was measured:
Hv1 WT = target: T1, Hv1 WT (Homo sapiens, UniProt Q96D96); assay: Inside-out patch, pulsed application of inhibitor to the closed channel; assay type: cell-based; conditions: for channel inhibition under pulsed conditions: 100 µM pulses
T1 sequence (Q96D96 1-273): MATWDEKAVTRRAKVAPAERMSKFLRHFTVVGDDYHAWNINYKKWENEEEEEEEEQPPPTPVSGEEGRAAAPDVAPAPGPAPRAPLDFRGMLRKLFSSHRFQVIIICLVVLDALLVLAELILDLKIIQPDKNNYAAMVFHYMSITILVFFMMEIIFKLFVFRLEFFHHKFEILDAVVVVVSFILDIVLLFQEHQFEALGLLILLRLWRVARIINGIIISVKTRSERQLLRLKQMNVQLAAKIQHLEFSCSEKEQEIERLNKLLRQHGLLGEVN
Summary of the method: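 WT channel, inside-out oocyte patches, pH 6.0. Test compound (100 µM) applied in 3 s pulses while the membrane was held closed at −40 mV, or at 0 mV or −80 mV. Current read after each pulse with a step to +120 mV. Control pulses of a reference Hv1 inhibitor given first to confirm complete washout between depolarizations.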

monomeric Hv1 = target: T2, monomeric Hv1 (Homo sapiens, UniProt Q96D96); assay: Inside-out patch time course of inhibition, monomeric Hv1 chimera; assay type: cell-based; conditions: 50 µM
T2 sequence (Q96D96 97-227 limits assumed): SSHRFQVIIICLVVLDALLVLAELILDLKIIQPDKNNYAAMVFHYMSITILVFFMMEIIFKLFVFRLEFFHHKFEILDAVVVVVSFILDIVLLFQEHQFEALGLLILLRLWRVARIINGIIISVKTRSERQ

Hv1 D112E = target: T3, Hv1 D112E (Homo sapiens, UniProt Q96D96, D112E); assay: Inside-out patch time course of inhibition, mutant channel; assay type: cell-based; conditions: 50 µM, RDT 0.1
T3 sequence (Q96D96 1-273 D112E): T1 sequence (Q96D96 1-273) with D112E
Summary of the method: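 Mutant channel expressed in oocytes. Inside-out patches, pH 6.0 both sides, 22 ± 1°C. Holding −40 mV, depolarizations to +120 mV at relative depolarization time 0.1 (2 s/20 s) to follow slow kinetics, with matched WT comparison. 50 µM perfused into bath. Isochronal end-pulse current, leak- and rundown-corrected. Decay fitted with a double-exponential function for fast and slow components.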

Hv1 F150A = target: T4, Hv1 F150A (Homo sapiens, UniProt Q96D96, F150A); assay: Inside-out patch time course of inhibition, mutant channel; assay type: cell-based; conditions: 0.1 µM, SEM, n = 5
T4 sequence (Q96D96 1-273 F150A): T1 sequence (Q96D96 1-273) with F150A

Hv1 S181A = assay: Inside-out patch time course of inhibition, mutant channel; assay type: cell-based, human; conditions: 50 µM
Summary of the method: (§1)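 Xenopus oocytes injected with mutant-channel mRNA 1–3 d earlier, kept at 18°C in ND96. Inside-out patches at 22 ± 1°C in symmetric Mes/TEA solutions, pH 6.0. Held at −40 mV and pulsed to +120 mV at relative depolarization time 0.2 (3 s/15 s). 50 µM perfused into bath. End-pulse current leak- and rundown-corrected. Decay fitted double-exponentially (τfast, τslow, cfast, cslow); washout recovery single-exponentially (τoff).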

Hv1 R211A = assay: as above; assay type: cell-based, human; conditions: 50 µM
Summary of the method: as §1

Hv1 K157Q = target: T5, Hv1 K157Q (Homo sapiens, UniProt Q96D96, K157Q); assay: as above; assay type: cell-based; conditions: 50 µM
T5 sequence (Q96D96 1-273 K157Q): T1 sequence (Q96D96 1-273) with K157Q
Summary of the method: as §1

Hv1 D174E = target: T6, Hv1 D174E (Homo sapiens, UniProt Q96D96, D174E); assay: as above; assay type: cell-based
T6 sequence (Q96D96 1-273 D174E): T1 sequence (Q96D96 1-273) with D174E
Summary of the method: as §1

Hv1 R208K = target: T7, Hv1 R208K (Homo sapiens, UniProt Q96D96, R208K); assay: as above; assay type: cell-based; conditions: 50 µM; fast component not resolved from slow component
T7 sequence (Q96D96 1-273 R208K): T1 sequence (Q96D96 1-273) with R208K
Summary of the method: as §1

- τ of current decay under pulsed application (Hv1 WT; 100 μM for 3 s pulses, membrane at −40 mV during application, single-exponential): 46 ± 4 s
- channel inhibition under pulsed conditions (Hv1 WT; membrane held at 0 mV): 55 ± 3%
- channel inhibition under pulsed conditions (Hv1 WT; membrane held at −80 mV): 33 ± 4%
- extent of inhibition compared with WT (monomeric Hv1): not reduced
- fast component of the inhibition process (Hv1 D112E): eliminated
- slow component of the inhibition process (Hv1 D112E): unaffected
- ratio between the peak current and the current at the end of the depolarization step in the presence of the inhibitor (Hv1 F150A): 2.5 ± 0.5
- reduction of the extent of inhibition vs WT (Hv1 K157Q): 46%
- τslow (Hv1 K157Q): > 200 s
- reduction of the extent of inhibition vs WT (Hv1 D174E; 50 µM): 35%
- τslow (Hv1 D174E; 50 µM, too slow to be accurately quantified): > 200 s
- τoff, recovery from inhibition (Hv1 D174E; after 50 µM, RDT = 0.2): 37 ± 6 s
- extent of inhibition compared with WT (Hv1 R208K): slightly increased
Structure (SMILES): Cc1[nH]c(N)nc1CCC(=O)c1cc(F)cc(F)c1 [HIF, 3-(2-amino-5-methyl-1H-imidazol-4-yl)-1-(3,5-difluorophenyl)propan-1-one]
- higher inhibition vs WT (Hv1 S181A): 7%
- reduction in τslow vs WT (Hv1 S181A): 26%
- higher inhibition (decreased steady-state remaining current) vs WT (Hv1 R211A): 15%
- reduction in τslow vs WT (Hv1 R211A): 64%
